Experimental data reported in ChEMBL document CHEMBL4811303, “Synthesis and evaluation of trypanocidal activity of derivatives of naturally occurring 2,5-diphenyloxazoles” (Bioorg Med Chem, 2021).

Experiments:
[1] = tested on: Trypanosoma brucei brucei; assay: Trypanocidal activity against Trypanosoma brucei brucei assessed as reduction in intracellular ATP production incubated for 72 hrs by CellTiter-Glo luminescent cell viability assay; type: functional, organism-based
Method in brief: (§1)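 Bloodstream trypanosomes in 96-well culture were exposed to compound in 5-fold serial dilutions from 25 µg/mL to 1.6 ng/mL for 72 h. Seeding and temperature: T. b. brucei, T. b. gambiense and T. b. rhodesiense at 5×10^3 cells/mL and 37 °C; T. evansi at 1×10^4 cells/mL and 37 °C; T. congolense at 2×10^5 cells/mL and 33 °C. Viability was read as intracellular ATP by CellTiter-Glo luminescence. Three replicates; IC50 calculated.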

[2] = tested on: Trypanosoma brucei gambiense; assay: Trypanocidal activity against Trypanosoma brucei gambiense assessed as reduction in intracellular ATP production incubated for 72 hrs by CellTiter-Glo luminescent cell viability assay; type: functional, organism-based; method in brief: as §1
[3] = tested on: Trypanosoma brucei rhodesiense; assay: Trypanocidal activity against Trypanosoma brucei rhodesiense assessed as reduction in intracellular ATP production incubated for 72 hrs by CellTiter-Glo luminescent cell viability assay; type: functional, organism-based; method in brief: as §1
Trypanosoma congolense = assay: Trypanocidal activity against Trypanosoma congolense assessed as reduction in intracellular ATP production incubated for 72 hrs by CellTiter-Glo luminescent cell viability assay; type: functional, organism-based; method in brief: as §1
Trypanosoma evansi = assay: Trypanocidal activity against Trypanosoma evansi assessed as reduction in intracellular ATP production incubated for 72 hrs by CellTiter-Glo luminescent cell viability assay; type: functional, organism-based; method in brief: as §1
MDBK cells (Bos taurus) = assay: Cytotoxicity against bovine MDBK cells assessed as reduction in cell viability incubated for 72 hrs by CCK8 assay
[4] = Selectivity index, ratio of IC50 for cytotoxicity against bovine MDBK cells to IC50 for Trypanocidal activity against Trypanosoma evansi
[5] = Selectivity index, ratio of IC50 for cytotoxicity against bovine MDBK cells to IC50 for Trypanocidal activity against Trypanosoma congolense
[6] = Selectivity index, ratio of IC50 for cytotoxicity against bovine MDBK cells to IC50 for Trypanocidal activity against Trypanosoma brucei brucei; conditions: cattle
[7] = Selectivity index, ratio of IC50 for cytotoxicity against bovine MDBK cells to IC50 for Trypanocidal activity against Trypanosoma brucei gambiense; conditions: cattle
[8] = Selectivity index, ratio of IC50 for cytotoxicity against bovine MDBK cells to IC50 for Trypanocidal activity against Trypanosoma brucei rhodesiense

| Compound | IC50 [1] | IC50 [2] | IC50 [3] | IC50 (Trypanosoma congolense) | IC50 (Trypanosoma evansi) | IC50 (MDBK cells (Bos taurus)) | selectivity ratio [4] | selectivity ratio [5] | selectivity ratio [6] | selectivity ratio [7] | selectivity ratio [8] |
| --- | --- | --- | --- | --- | --- | --- | --- | --- | --- | --- | --- |
| COc1cccc(-c2ncc(-c3ccc4ccccc4c3)o2)c1OC | 71.5 µM | 51.7 µM | 71.7 µM | 45.8 µM | 71.2 µM | 42.7 µM | 0.6 | 0.93 | 0.6 | 0.83 | 0.6 |
| Oc1ccccc1-c1cnc(-c2cccc(O)c2O)o1 | 9.1 µM | 13.5 µM | 2.8 µM | 1.1 µM | 4.7 µM | 7 µM | 1.5 | 6.3 | 0.77 | 0.52 | 2.5 |
| Cc1ccc(C(=O)Nc2ccc(S(=O)(=O)O)c3cc(S(=O)(=O)O)cc(S(=O)(=O)O)c23)cc1NC(=O)c1cccc(NC(=O)Nc2cccc(C(=O)Nc3cc(C(=O)Nc4ccc(S(=O)(=O)O)c5cc(S(=O)(=O)O)cc(S(=O)(=O)O)c45)ccc3C)c2)c1 [SURAMIN] | 0.066 µM | 0.064 µM | 0.076 µM | 7.2 µM | 0.38 µM |  |  |  |  |  |  |
| COc1cccc(-c2ncc(-c3ccccc3)o2)c1OC | 86.6 µM | 84.7 µM | 84.1 µM | 4 µM | 59.3 µM | 40.6 µM | 0.68 | 10 | 0.47 | 0.48 | 0.48 |
| COCOc1ccccc1-c1cnc(-c2cccc(OC)c2OC)o1 | 21.5 µM | 19.6 µM | 26.2 µM | 3.9 µM | 25.8 µM | 82.2 µM | 3.2 | 21 | 3.8 | 4.2 | 3.1 |
| COc1ccc(OC)c(-c2ncc(-c3ccccc3OC)o2)c1 | > 80.3 µM | > 80.3 µM | > 80.3 µM | > 80.3 µM | > 80.3 µM | > 321 µM |  |  |  |  |  |
| COc1cccc(-c2ncc(-c3c(OC)cccc3OC)o2)c1OC | 31.6 µM | 25.8 µM | 32.2 µM | 7.7 µM | 26.6 µM | 91.6 µM | 3.4 | 12 | 2.9 | 3.5 | 2.8 |
| COc1ccc(-c2ncc(-c3ccccc3OC)o2)c(OC)c1 | 75.3 µM | 35.8 µM | 59.2 µM | 15.3 µM | 65.1 µM | 59.5 µM | 0.91 | 3.9 | 0.79 | 1.7 | 1 |
| COc1cccc(-c2cnc(-c3cccc(OC)c3)o2)c1 | 62.2 µM | 66.9 µM | 66.5 µM | 21.4 µM | 53.9 µM | > 355 µM | > 6.6 | > 17 | > 5.7 | > 5.3 | > 5.3 |
| COc1cccc(-c2ncc(-c3ccccc3OC)o2)c1 | > 88.9 µM | > 88.9 µM | > 88.9 µM | 6.7 µM | > 88.9 µM | 161 µM | < 1.8 | 24 | < 1.8 | < 1.8 | < 1.8 |
| CCOc1ccccc1-c1cnc(-c2cccc(OC)c2OC)o1 | > 76.8 µM | > 76.8 µM | > 76.8 µM | 4.4 µM | > 76.8 µM | > 307 µM |  | > 69 |  |  |  |
| COc1cccc(-c2ncc(-c3ccc(OC)c(OC)c3OC)o2)c1OC | 64.9 µM | 63.4 µM | 65 µM | 23.6 µM | 59.8 µM | 99.1 µM | 1.7 | 4.2 | 1.5 | 1.6 | 1.5 |
| Oc1ccccc1-c1cnc(-c2cccc(O)c2O)s1 | 7.7 µM | 8.2 µM | 7.8 µM | 2.3 µM | 4 µM | 20 µM | 5 | 8.8 | 2.6 | 2.4 | 2.6 |
| COc1ccccc1-c1cnc(-c2cccc(OC)c2OC)s1 | 32 µM | 31.4 µM | 29.6 µM | 5.7 µM | 30.9 µM | 114 µM | 3.7 | 20 | 3.6 | 3.6 | 3.9 |
| COc1ccc(-c2cnc(-c3cccc(OC)c3OC)o2)cc1 | 76.4 µM | 74.5 µM | 77 µM | 17.3 µM | 64.5 µM | 22.8 µM | 0.35 | 1.3 | 0.3 | 0.31 | 0.3 |
| COc1cccc(-c2ncc(-c3ccccc3O)o2)c1OC | > 84.1 µM | > 84.1 µM | > 84.1 µM | > 84.1 µM | > 84.1 µM | > 336 µM |  |  |  |  |  |
| COc1ccc(-c2cnc(-c3cccc(OC)c3OC)o2)c(OC)c1 | 35.4 µM | 31.2 µM | 28.7 µM | 1.5 µM | 28.2 µM | > 293 µM | > 10 | > 190 | > 8.3 | > 9.4 | > 10 |
| COc1ccccc1-c1nnc(-c2cccc(OC)c2OC)o1 | 13.3 µM | 13.3 µM | 13.4 µM | 2.7 µM | 7.5 µM | 32.3 µM | 4.3 | 12 | 2.4 | 2.4 | 2.4 |
| CC1CS(=O)(=O)CCN1/N=C/c1ccc([N+](=O)[O-])o1 (stereo not given) [NIFURTIMOX] | 4.7 µM |  | 4.4 µM | 1.1 µM | 2.6 µM |  |  |  |  |  |  |
| COc1ccccc1-c1cnc(-c2cccc(OC)c2OC)o1 | > 80.3 µM | > 80.3 µM | > 80.3 µM | 0.78 µM | > 80.3 µM | > 321 µM |  | > 414 |  |  |  |
| Oc1ccccc1-c1nnc(-c2cccc(O)c2O)s1 | 3.9 µM | 4.6 µM | 4.4 µM | 0.85 µM | 2.1 µM | 13.6 µM | 6.3 | 16 | 3.5 | 3 | 3.1 |
| CCCOc1ccccc1-c1cnc(-c2cccc(OC)c2OC)o1 | 20.3 µM | 28.2 µM | 27.1 µM | 7.6 µM | 28.4 µM | > 295 µM | > 10 | > 39 | > 15 | > 10 | > 11 |
| COc1ccc(OC)c(-c2cnc(-c3ccccc3OC)o2)c1 | > 80.3 µM | 22.2 µM | > 80.3 µM | 4.3 µM | > 80.3 µM | > 321 µM |  | > 75 |  | > 14 |  |
| COc1ccc(OC)c(-c2cnc(-c3ccccc3)o2)c1 | > 88.9 µM | > 88.9 µM | > 88.9 µM | 15.4 µM | > 88.9 µM | > 355 µM |  | > 23 |  |  |  |
| COc1ccc(OC)c(-c2cnc(-c3cccc(OC)c3OC)o2)c1 | > 73.2 µM | > 73.2 µM | > 73.2 µM | 1.6 µM | > 73.2 µM | > 293 µM |  | > 188 |  |  |  |
| COc1ccc(OC)c(-c2cnc(-c3cc(OC)ccc3OC)o2)c1 | > 73.2 µM | > 73.2 µM | > 73.2 µM | 2.9 µM | > 73.2 µM | > 293 µM |  | > 100 |  |  |  |
| COc1cccc(-c2ncc(-c3ccccc3NC(C)=O)o2)c1OC | > 73.9 µM | > 73.9 µM | > 73.9 µM | 38.2 µM | > 73.9 µM | > 296 µM |  | > 7.8 |  |  |  |
| COc1ccc(-c2cnc(-c3ccc(OC)cc3)o2)cc1 | > 88.9 µM | > 88.9 µM | > 88.9 µM | > 88.9 µM | > 88.9 µM | > 355 µM |  |  |  |  |  |
| COc1ccccc1-c1cnc(-c2ccccc2OC)o1 | > 88.9 µM | > 88.9 µM | > 88.9 µM | 2.8 µM | > 88.9 µM | > 355 µM |  | > 128 |  |  |  |
